# In ChEMBL document CHEMBL1152927, “Diterpene glycosides from the seeds of Pharbitis nil” (J Nat Prod, 2009):
# How the values were obtained:
# Assay type in all cases: functional, cell-based
# HCT-15 = assay: Cytotoxicity against human HCT15 cells by SRB assay
# How it was run: (§1)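 Sulforhodamine B (SRB) assay against cultured human cancer cell lines, run at the Korea Research Institute of Chemical Technology. Cytotoxicity is reported as IC50 in µM.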
# SK-OV-3 = assay: Cytotoxicity against human SKOV3 cells by SRB assay; how it was run: as §1
# SK-MEL-2 = assay: Cytotoxicity against human SK-MEL-2 cells by SRB assay; how it was run: as §1
# A549 = assay: Cytotoxicity against human A549 cells by SRB assay; how it was run: as §1
Compound,IC50 (HCT-15) [µM],IC50 (SK-OV-3) [µM],IC50 (SK-MEL-2) [µM],IC50 (A549) [µM]
C[C@@]12CCC[C@@](C)(C(=O)O)[C@H]1[C@H](O)[C@H](O)[C@@]13C[C@H](CC[C@@H]21)[C@](O)(CO)C3,> 30,> 30,> 30,> 30
C[C@@]12CCC[C@@](C)(C(=O)O)[C@H]1[C@H](O)[C@H](O)[C@@]13C[C@H](CC[C@@H]21)[C@@](O)(CO)C3,> 30,> 30,> 30,> 30
C[C@]12CCC[C@@]3(C)C(=O)O[C@@H]([C@H](O)[C@@]45C[C@H](CC[C@@H]14)[C@](O)(CO)C5)[C@@H]23,> 30,> 30,> 30,> 30
COc1cccc2c1C(=O)c1c(O)c3c(c(O)c1C2=O)C[C@@](O)(C(=O)CO)C[C@@H]3O[C@H]1C[C@H](N)[C@H](O)[C@H](C)O1 [DOXORUBICIN],0.164,0.056,0.117,
C=C1C[C@]23C[C@@H]1CC[C@H]2[C@]1(C)CCC[C@@](C)(C(=O)O[C@@H]2O[C@H](CO)[C@@H](O)[C@H](O)[C@H]2O)[C@H]1C[C@@H]3O [PHARBOSIDE A],> 30,> 30,> 30,> 30
C=C1C[C@]23C[C@@H]1CC[C@H]2[C@]1(C)CCC[C@@](C)(C(=O)O[C@@H]2O[C@H](CO)[C@@H](O)[C@H](O)[C@H]2O)[C@H]1C[C@H]3O [PHARBOSIDE B],> 30,> 30,> 30,> 30
COC(=O)[C@]1(C)CCC[C@@]2(C)[C@@H]3CC[C@H]4C[C@]3(C[C@@]4(CO)O[C@@H]3O[C@H](CO)[C@@H](O)[C@H](O)[C@H]3O)[C@@H](O)[C@@H](O)[C@@H]21 [PHARBOSIDE C],> 30,> 30,> 30,> 30
C[C@@]12CCC[C@@](C)(C(=O)O[C@@H]3O[C@H](CO)[C@@H](O)[C@H](O)[C@H]3O)[C@H]1[C@H](O)[C@H](O)[C@@]13C[C@H](CC[C@@H]21)[C@](O)(CO)C3 [PHARBOSIDE D],17.2,28.7,14.3,25.2
C[C@@]12CCC[C@@](C)(C(=O)O)[C@H]1[C@H](O)[C@H](O)[C@@]13C[C@H](CC[C@@H]21)[C@](O)(CO[C@@H]1O[C@H](CO)[C@@H](O)[C@H](O)[C@H]1O)C3 [PHARBOSIDE E],22.1,13.8,15.2,23.6
C[C@@]12CCC[C@@](C)(C(=O)O)[C@H]1[C@H](O)[C@H](O)[C@@]13C[C@H](CC[C@@H]21)[C@](CO)(O[C@@H]1O[C@H](CO)[C@@H](O)[C@H](O)[C@H]1O)C3 [PHARBOSIDE F],> 30,> 30,> 30,> 30
C=C1C[C@]23C[C@@H]1CC[C@H]2[C@]1(C)CCC[C@@](C)(C(=O)O[C@@H]2O[C@H](CO)[C@@H](O)[C@H](O)[C@H]2O)C1[C@@H]3C=O (stereo partly drawn) [PHARBOSIDE G],> 30,> 30,> 30,> 30
